Experimental data reported in ChEMBL document CHEMBL4325904 (Eur J Med Chem, 2019).
pIC50: −log10 of the molar value. The source made the active and inactive calls. No cut-off for these calls is given here.

Tests used:
Kasumi 1 = assay: Antiproliferative activity against human Kasumi-1 cells after 72 hrs by resazurin dye-based assay; format: functional, cell-based; details: Kasumi 1, 72 h
Outline: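 KASUMI-1 cells incubated with compounds for 72 hr; viability read with resazurin reagent. IC50 taken as the mean of three experiments, each run in duplicate.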

Histone deacetylase 1 = Histone deacetylase 1 (Homo sapiens, UniProt Q13547); assay: Inhibition of recombinant full length C-terminal FLAG/His-tagged human HDAC1 (1 to 482 residues) expressed in sf21 cells using RHK-K(Ac)-AMC as substrate by fluorimetric assay
Sequence of Histone deacetylase 1 (Q13547 whole entry, the tested form may be a part): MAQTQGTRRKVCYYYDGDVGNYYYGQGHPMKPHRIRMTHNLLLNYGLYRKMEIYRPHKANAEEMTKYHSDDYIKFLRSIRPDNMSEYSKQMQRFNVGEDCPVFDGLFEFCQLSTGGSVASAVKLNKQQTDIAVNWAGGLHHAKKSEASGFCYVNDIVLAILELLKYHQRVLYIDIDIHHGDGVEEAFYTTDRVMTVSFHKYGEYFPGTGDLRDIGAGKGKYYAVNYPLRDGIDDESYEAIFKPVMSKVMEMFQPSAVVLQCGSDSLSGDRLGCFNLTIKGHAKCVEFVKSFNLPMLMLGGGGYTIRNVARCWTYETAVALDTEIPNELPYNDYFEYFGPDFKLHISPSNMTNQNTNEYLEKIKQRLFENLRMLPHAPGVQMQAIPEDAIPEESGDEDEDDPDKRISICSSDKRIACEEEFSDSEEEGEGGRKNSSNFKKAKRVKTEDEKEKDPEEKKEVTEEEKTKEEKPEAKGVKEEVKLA

Histone deacetylase 11 = target: T1, Histone deacetylase 11 (Homo sapiens, UniProt Q96DB2); assay: Inhibition of recombinant C-terminal His-tagged human HDAC11 (1 to 347 residues) expressed in Baculovirus infected insect cells using RHKK-Ac as substrate by fluorimetric assay
T1 sequence (Q96DB2 whole entry): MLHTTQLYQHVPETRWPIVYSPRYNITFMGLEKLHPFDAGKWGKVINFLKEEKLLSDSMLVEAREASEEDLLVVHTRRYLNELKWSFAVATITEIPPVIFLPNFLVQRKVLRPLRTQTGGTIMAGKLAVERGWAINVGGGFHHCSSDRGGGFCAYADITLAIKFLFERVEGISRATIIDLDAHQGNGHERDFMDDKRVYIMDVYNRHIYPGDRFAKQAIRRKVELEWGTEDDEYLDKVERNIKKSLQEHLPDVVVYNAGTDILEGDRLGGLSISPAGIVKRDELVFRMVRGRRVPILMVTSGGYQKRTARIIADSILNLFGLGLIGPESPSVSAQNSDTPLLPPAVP

Homo sapiens [1] = species on record: Homo sapiens; assay: Selectivity ratio of IC50 for human recombinant full length C-terminal His-tagged HDAC3 (1 to 428 residues)/N-terminal GST-tagged NCOR2 (395 to 489 residues) to IC50 for recombinant N-terminal GST-tagged human HDAC6 (1 to 1215 residues)
[2] = target: T2, Protein deacetylase HDAC6 (Homo sapiens, UniProt Q9UBN7); assay: Inhibition of recombinant N-terminal GST-tagged human HDAC6 (1 to 1215 residues) expressed in Baculovirus infected insect cells using RHKK-Ac as substrate by fluorimetric assay
T2 sequence (Q9UBN7 whole entry): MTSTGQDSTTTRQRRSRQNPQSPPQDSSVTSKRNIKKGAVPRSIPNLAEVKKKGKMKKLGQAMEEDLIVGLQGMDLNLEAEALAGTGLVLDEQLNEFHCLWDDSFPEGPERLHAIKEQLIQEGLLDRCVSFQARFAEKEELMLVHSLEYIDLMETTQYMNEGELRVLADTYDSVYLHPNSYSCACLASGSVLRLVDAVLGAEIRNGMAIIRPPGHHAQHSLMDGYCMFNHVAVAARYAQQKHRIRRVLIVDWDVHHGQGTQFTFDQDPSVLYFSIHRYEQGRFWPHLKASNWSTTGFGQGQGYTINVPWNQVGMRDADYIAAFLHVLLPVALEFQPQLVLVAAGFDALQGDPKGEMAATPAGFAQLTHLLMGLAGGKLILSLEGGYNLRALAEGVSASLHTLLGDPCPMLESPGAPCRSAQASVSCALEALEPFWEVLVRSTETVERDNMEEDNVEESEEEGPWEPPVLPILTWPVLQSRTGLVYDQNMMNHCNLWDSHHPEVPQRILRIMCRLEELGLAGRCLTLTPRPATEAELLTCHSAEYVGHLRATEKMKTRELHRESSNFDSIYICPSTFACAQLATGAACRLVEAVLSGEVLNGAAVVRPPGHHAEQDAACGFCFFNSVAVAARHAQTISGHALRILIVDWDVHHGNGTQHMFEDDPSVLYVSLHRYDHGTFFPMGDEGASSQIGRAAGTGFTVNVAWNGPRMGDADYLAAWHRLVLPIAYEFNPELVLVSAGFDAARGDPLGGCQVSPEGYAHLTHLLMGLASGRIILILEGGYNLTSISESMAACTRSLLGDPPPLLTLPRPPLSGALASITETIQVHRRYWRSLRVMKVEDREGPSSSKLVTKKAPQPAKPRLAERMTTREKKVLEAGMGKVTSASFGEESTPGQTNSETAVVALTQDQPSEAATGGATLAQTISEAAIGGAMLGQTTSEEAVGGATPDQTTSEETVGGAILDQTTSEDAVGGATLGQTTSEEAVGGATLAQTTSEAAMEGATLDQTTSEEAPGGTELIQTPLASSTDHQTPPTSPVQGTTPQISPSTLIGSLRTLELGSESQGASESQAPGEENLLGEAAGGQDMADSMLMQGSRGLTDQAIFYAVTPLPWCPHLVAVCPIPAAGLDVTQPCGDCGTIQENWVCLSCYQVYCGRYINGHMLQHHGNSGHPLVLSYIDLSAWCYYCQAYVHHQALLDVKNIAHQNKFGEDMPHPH

Homo sapiens [3] = species on record: Homo sapiens; assay: Selectivity ratio of IC50 for recombinant full length C-terminal FLAG/His-tagged human HDAC1 (1 to 482 residues) to IC50 for recombinant N-terminal GST-tagged human HDAC6 (1 to 1215 residues)
[4] = target: Histone deacetylase 3/Nuclear receptor corepressor 2 (HDAC3/NCoR2) (Homo sapiens, UniProt O15379); format: cell-based
Sequence of Histone deacetylase 3/Nuclear receptor corepressor 2 (HDAC3/NCoR2) (O15379 whole entry, the tested form may be a part): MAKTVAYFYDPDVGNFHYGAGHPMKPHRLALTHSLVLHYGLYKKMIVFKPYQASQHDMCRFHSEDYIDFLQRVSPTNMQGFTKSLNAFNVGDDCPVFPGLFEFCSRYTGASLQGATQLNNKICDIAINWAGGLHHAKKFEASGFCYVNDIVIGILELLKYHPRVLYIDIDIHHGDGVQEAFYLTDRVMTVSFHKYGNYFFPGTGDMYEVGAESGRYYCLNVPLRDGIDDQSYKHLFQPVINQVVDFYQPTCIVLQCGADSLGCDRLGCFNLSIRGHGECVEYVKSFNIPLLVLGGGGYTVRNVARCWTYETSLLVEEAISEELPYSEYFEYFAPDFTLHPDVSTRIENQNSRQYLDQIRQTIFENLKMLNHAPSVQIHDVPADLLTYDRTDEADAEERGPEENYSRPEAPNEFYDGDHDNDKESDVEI
Sequence of Histone deacetylase 3/Nuclear receptor corepressor 2 (HDAC3/NCoR2) (Q9Y618 whole entry, further chain, the tested form may be a part): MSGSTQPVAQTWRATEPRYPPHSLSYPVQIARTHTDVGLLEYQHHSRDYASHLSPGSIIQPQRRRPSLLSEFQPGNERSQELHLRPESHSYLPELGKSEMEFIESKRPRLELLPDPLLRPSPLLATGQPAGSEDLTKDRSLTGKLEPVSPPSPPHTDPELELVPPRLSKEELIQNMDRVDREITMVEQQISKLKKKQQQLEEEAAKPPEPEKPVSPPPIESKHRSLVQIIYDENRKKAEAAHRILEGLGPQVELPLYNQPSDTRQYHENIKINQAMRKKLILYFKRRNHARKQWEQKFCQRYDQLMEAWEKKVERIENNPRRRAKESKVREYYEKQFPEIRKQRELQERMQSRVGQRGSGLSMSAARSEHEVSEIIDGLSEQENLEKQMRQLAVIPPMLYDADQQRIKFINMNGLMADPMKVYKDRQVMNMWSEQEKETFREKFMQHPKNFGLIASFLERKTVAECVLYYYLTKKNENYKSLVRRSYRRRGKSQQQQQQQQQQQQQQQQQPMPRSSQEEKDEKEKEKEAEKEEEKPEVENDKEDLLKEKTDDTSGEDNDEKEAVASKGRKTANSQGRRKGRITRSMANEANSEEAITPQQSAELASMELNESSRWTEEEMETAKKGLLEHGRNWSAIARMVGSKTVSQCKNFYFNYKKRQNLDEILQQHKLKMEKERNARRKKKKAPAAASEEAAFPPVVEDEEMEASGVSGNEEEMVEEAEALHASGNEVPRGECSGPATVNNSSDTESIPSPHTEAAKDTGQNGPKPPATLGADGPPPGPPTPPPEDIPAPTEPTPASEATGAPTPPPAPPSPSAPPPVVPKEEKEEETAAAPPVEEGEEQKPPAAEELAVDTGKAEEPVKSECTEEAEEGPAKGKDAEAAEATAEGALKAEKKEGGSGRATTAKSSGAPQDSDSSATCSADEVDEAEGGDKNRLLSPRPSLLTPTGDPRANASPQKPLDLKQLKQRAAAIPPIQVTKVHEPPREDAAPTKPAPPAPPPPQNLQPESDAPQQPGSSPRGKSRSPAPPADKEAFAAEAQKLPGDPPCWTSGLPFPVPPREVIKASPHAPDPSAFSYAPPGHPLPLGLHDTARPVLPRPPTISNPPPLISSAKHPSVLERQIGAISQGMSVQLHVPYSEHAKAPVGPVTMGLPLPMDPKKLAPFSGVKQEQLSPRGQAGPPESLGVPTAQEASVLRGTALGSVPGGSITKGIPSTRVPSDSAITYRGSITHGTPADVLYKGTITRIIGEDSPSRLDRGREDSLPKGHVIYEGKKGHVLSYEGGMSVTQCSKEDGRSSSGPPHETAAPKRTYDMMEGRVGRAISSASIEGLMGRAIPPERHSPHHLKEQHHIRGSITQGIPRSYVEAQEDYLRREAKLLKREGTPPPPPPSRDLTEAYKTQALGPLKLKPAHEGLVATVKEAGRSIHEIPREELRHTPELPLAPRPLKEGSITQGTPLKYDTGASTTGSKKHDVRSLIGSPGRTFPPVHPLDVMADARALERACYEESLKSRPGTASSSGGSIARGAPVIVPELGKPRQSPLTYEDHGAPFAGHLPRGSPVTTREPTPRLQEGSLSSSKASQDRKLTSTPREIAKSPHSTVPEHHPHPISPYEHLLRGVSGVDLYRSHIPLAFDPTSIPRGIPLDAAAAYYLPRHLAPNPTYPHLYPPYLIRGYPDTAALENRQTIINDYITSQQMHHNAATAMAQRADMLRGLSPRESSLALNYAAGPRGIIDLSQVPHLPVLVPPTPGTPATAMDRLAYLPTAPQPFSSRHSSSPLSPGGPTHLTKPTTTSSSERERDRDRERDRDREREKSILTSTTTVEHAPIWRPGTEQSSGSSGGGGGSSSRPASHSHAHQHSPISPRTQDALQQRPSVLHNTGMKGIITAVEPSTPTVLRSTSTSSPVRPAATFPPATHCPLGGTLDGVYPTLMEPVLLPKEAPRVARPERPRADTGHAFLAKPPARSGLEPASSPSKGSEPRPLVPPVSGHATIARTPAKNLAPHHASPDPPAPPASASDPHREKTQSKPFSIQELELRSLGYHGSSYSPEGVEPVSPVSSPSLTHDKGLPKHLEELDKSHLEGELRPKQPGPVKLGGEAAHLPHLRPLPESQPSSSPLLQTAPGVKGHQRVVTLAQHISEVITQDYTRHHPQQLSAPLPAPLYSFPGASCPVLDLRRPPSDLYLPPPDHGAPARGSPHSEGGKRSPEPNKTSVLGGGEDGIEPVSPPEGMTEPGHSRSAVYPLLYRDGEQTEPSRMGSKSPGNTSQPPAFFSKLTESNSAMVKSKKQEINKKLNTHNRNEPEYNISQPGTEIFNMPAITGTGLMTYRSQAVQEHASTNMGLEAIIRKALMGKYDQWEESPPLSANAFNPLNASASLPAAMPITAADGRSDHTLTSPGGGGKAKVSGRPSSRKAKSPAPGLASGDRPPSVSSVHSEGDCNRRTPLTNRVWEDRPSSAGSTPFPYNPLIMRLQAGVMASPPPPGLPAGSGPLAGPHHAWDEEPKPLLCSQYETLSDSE

Histone deacetylase 8 = target: T3, Histone deacetylase 8 (Homo sapiens, UniProt Q9BY41); assay: Inhibition of recombinant C-terminal His-tagged human HDAC8 (1 to 377 residues) expressed in Baculovirus infected insect cells using RHK-K(Ac)-AMC as substrate by fluorimetric assay
T3 sequence (Q9BY41 whole entry): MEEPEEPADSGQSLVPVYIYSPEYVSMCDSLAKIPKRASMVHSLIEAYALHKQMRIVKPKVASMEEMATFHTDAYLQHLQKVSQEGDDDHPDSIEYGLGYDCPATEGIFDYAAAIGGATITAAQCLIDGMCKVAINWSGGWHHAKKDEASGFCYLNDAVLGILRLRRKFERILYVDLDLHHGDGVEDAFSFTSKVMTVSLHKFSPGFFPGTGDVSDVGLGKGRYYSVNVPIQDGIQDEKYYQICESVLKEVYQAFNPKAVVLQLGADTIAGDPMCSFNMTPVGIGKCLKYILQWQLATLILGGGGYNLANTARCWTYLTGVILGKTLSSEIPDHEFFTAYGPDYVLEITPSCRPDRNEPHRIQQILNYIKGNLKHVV

Danio rerio = assay: Antiangiogenic activity in zebrafish embryo assessed as effect on blood vessel development at 10 uM administered from 24 to 50 hrs post fertilization for 24 hrs and measured after 72 hrs by alkaline phosphatase assay; format: functional, organism-based
Outline: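 Zebrafish embryos exposed at 10 µM from 24–50 hpf alongside vehicle-only controls; at 72 hpf embryos stained with alkaline phosphatase to visualise blood vessels.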

[5] = Drug uptake in human A549 cells cytoplasm at 1 uM after 2 hrs by naphthalimide dye-based inverted light fluorescence confocal microscopic analysis; format: ADME, subcellular; details: a549, 2 h
Outline: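 A549 cells incubated 2 hours with compound at 1 µM; intracellular distribution imaged by confocal microscopy with 405 nm laser excitation, emission collected at 460–560 nm.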

[6] = Drug uptake in human A549 cells lysosome at 1 uM after 2 hrs by naphthalimide/Lysotracker Deep Red dye-based inverted light fluorescence confocal microscopic analysis; format: ADME, subcellular; details: a549, 2 h
[7] = Drug uptake in human A549 cells lysosome at 1 uM after 2 hrs by Lyso-tracker red-based inverted light fluorescence confocal microscopic analysis; details: a549, 2 h
[8] = target: T2, Protein deacetylase HDAC6; assay: Inhibition of human HDAC6 using (Z-(Ac)Lys-AMC) as substrate after 90 mins by fluorescence analysis
Homo sapiens [9] = species on record: Homo sapiens; assay: Selectivity ratio of IC50 for human HDAC1 to IC50 for human HDAC6

| Compound | pIC50 (Kasumi 1) | pIC50 (Histone deacetylase 1) | pIC50 (Histone deacetylase 11) | Ratio IC50 (Homo sapiens [1]) | pIC50 [2] | Ratio IC50 (Homo sapiens [3]) | pIC50 [4] | pIC50 (Histone deacetylase 8) | Activity (Danio rerio) | Drug uptake [5] | Drug uptake [6] | Drug uptake [7] | pIC50 [8] | Ratio IC50 (Homo sapiens [9]) |
| --- | --- | --- | --- | --- | --- | --- | --- | --- | --- | --- | --- | --- | --- | --- |
| O=C(CCCCCN1C(=O)c2cccc3c(Nc4cccc(F)c4)ccc(c23)C1=O)NO | 6.49 | 5.51 | 6.68 | 39 | 7.85 | 219 | 6.26 | 5.39 |  |  |  |  |  |  |
| O=C(CCCCCN1C(=O)c2cccc3c(Nc4ccccc4)ccc(c23)C1=O)NO | 6.55 | 5.62 | 6.72 | 36 | 7.89 | 183 | 6.33 | 5.39 |  |  |  |  |  |  |
| CC(/C=C/C(=O)NO)=C\[C@@H](C)C(=O)c1ccc(N(C)C)cc1 |  |  |  |  |  |  |  |  | Active |  |  |  |  |  |
| Nc1ccccc1NC(=O)CCCCCN1C(=O)c2cccc3cccc(c23)C1=O | 5.96 | 6.13 | 5.03 |  | < 5.00 |  | 6.70 | < 5.00 |  |  |  |  |  |  |
| Nc1ccccc1NC(=O)CCCCCN1C(=O)c2cccc3c(N4CCOCC4)ccc(c23)C1=O | 6.19 | 6.37 | 5.09 |  | < 5.00 |  | 6.54 | < 5.00 |  | Active | Active | Active |  |  |
| O=C(CCCCCN1C(=O)c2cccc3c(N4CCOCC4)ccc(c23)C1=O)NO | 6.54 | 5.84 | 6.54 | 27 | 7.92 | 119 | 6.49 | 5.74 |  |  |  |  | 7.92 | 120 |
| O=C(CCCCCN1C(=O)c2cccc3cccc(c23)C1=O)NO | 6.31 |  |  |  |  |  |  |  | Active |  |  |  |  |  |
| CN(Cc1ccccc1)c1ccc2c3c(cccc13)C(=O)N(CCCCCC(=O)NO)C2=O | 6.09 | 5.62 | 5.91 | 72 | 8.01 | 245 | 6.15 | 5.85 |  |  |  |  |  |  |
| O=C(CCCCCN1C(=O)c2cccc3c([N+](=O)[O-])ccc(c23)C1=O)NO | 6.24 | 6.20 | 5.99 | 284 | 8.24 | 111 | 5.79 | 6.21 |  |  |  |  |  |  |
| O=C(NO)c1ccc(CNC(=O)c2cc(Cn3c4ccccc4c4ccccc43)on2)cc1 |  |  |  |  |  |  |  |  |  |  |  |  | 9.21 | 490 |
